Tests used:
[1] = cited from earlier work
[2] = system: EMT6 and EMT6Ar1.0 tumour sections (Pgp); assay: In vitro autoradiography on tumour sections; type: binding, mouse; settings: for binding in EMT6Ar1.0 tumours compared to EMT6 tumours: radiotracer alone, 30 min incubation, 10 μm tumour slices
Outline: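 Frozen tumours from imaged mice were cut into 10 μm cryostat sections at −12°C, with 3 consecutive sections. Sections were thawed, preincubated in PBS, then incubated 30 min with ¹¹C-labelled Pgp radiotracer (about 20 MBq), alone or with unlabelled inhibitor (10 μM). They were washed in 20% (v/v) ethanol/PBS and distilled water, air-dried, exposed to a phosphor screen and scanned at 600 dpi.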

[3] = system: Pgp at the BBB (whole brain); assay: Small-animal PET, whole brain as reference region for Pgp modulation at the BBB; type: in vivo, mouse; settings: for tumoural activity uptake relative to brain activity uptake: scan 1, before unlabelled tariquidar; for brain AUC0-60 in scan 2 relative to scan 1: whole brain, scan 2 at 2 h after unlabelled tariquidar 15 mg/kg i.v.
[4] = system: Pgp overexpressing EMT6Ar1.0 tumours; type: in vivo, mouse
EMT6 tumours [5] = type: in vivo, mouse; settings: scan 2, 2 h after unlabelled tariquidar 15 mg/kg i.v.
EMT6Ar1.0 tumours = assay: Static [18F]FDG PET, EMT6Ar1.0 tumours; type: in vivo, mouse; settings: 10 min static PET scan at 60 min after injection
Outline: (§1)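 Female athymic NMRI-Foxn1^nu mice (6-8 weeks) had EMT6 and EMT6Ar1.0 cells (3-5 × 10⁵) injected subcutaneously into opposite upper flanks. At about 130 mm³ tumour size, mice (n=7) under isoflurane at about 37°C received [¹⁸F]FDG (6±3 MBq) i.v. A 10 min static microPET scan was taken at 60 min. Tumour ROIs were outlined manually, with SUV = (radioactivity/cm³ ÷ injected radioactivity) × body weight.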

EMT6 tumours [6] = assay: Static [18F]FDG PET, EMT6 tumours; type: in vivo, mouse; settings: 10 min static PET scan at 60 min after injection
Outline: as §1

EMT6Ar1.0 cells = assay: In vitro cytotoxicity assay, EMT6Ar1.0 cells; type: cell-based, mouse; settings: tariquidar ≥0.1 μM, 48 h, culture medium containing doxorubicin
Outline: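 The Pgp-overexpressing line was derived from EMT6 cells by culture under increasing doxorubicin concentrations and kept at 37°C, 5% CO₂. Cells were exposed to increasing test compound concentrations (0.01 to 10 μM) in their own culture medium for 48 h. Survival was expressed relative to control cells.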

EMT6 cells = assay: In vitro cytotoxicity assay, EMT6 cells; type: cell-based, mouse; settings: tariquidar 0.01 to 10 μM, 48 h
Outline: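 EMT6 cells were grown as monolayers in Waymouth's MB 752/1 with 2.4 mM L-glutamine, 15% heat-inactivated FBS and penicillin/streptomycin at 37°C, 5% CO₂. Cells were exposed to increasing test compound concentrations (0.01 to 10 μM) in their culture medium for 48 h. Survival was expressed relative to control cells.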

[7] = cited from earlier work; remark: listed apart in the source
Pgp at the BBB = settings: tariquidar dose 15 mg/kg; cited from earlier work

Compound	metabolism in vivo [1]	binding in EMT6Ar1.0 tumours compared to EMT6 tumours [2]	tumoural activity uptake relative to brain activity uptake [3]	brain AUC0-60 in scan 2 relative to scan 1 [3]	further results
4-[^18F]fluoropaclitaxel [reference compound]	extensively metabolised				
COc1ccc(CCN([11CH3])CCC[C@](C#N)(c2ccc(OC)c(OC)c2)C(C)C)cc1OC [(R)-[^11C]verapamil, reference compound]		1.3 times			radiotracer binding after co-incubation ([2]; both tumours, co-incubation with unlabelled tariquidar, elacridar or verapamil (10 μM)): no significant reduction
COc1cc2c(cc1OC)CN(CCc1ccc(NC(=O)c3cccc4c(=O)c5cccc(OC)c5[nH]c34)cc1)CC2 [[^11C]elacridar]	hardly metabolised	2.1 times	2 to 3 times	3.5±0.4 times	
COc1cc2c(cc1OC)CN(CCc1ccc(NC(=O)c3cc(OC)c(OC)cc3NC(=O)c3cnc4ccccc4c3)cc1)CC2 [[^11C]tariquidar]	hardly metabolised	4.3 times	2 to 3 times	2.4±0.3 times	higher retention in EMT6Ar1.0 tumours than in EMT6 tumours ([4]; PET, AUC0-60): 50%; mean AUC0-60±SD of tumour time-activity curve (SUV) ([4]; scan 2, 2 h after unlabelled tariquidar 15 mg/kg i.v., EMT6Ar1.0 tumours): 45.6 ± 4.8 min; mean AUC0-60±SD of tumour time-activity curve (SUV) (EMT6 tumours [5]): 31.7 ± 7.9 min
OC[C@H]1OC(O)[C@H]([18F])[C@@H](O)[C@@H]1O (some centres unmarked) [[^18F]FDG]					mean tumoural SUV±SD (EMT6Ar1.0 tumours): 2.45±0.75; mean tumoural SUV±SD (EMT6 tumours [6]): 1.86±0.49
COc1cc2c(cc1OC)CN(CCc1ccc(NC(=O)c3cc(OC)c(OC)cc3NC(=O)c3cnc4ccccc4c3)cc1)CC2 [tariquidar, Tariquidar dimesylate]					cell survival rate (EMT6Ar1.0 cells): < 5 % of control cells; effect on cell survival (EMT6 cells): no effect; terminal elimination half-life [7]: 26 h; inhibition of Pgp at the BBB (Pgp at the BBB): complete inhibition

Source: publication PMC3684861 (European journal of nuclear medicine and molecular imaging, 2011)
